For one assay, the system named is Vero. Description: Cytotoxicity against african green monkey Vero cells after 72 hrs by MTT assay. The assay is classed as cell-based. The settings on record: Chlorocebus sabaeus. In a few lines:
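Vero monkey kidney cells exposed to compounds by serial double dilution up to 62.5 µg/mL for 72 h. Viability read from cellular MTT conversion to formazan (Cell Titer 96 non-radioactive proliferation assay); IC50 reported.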
(In general: Tetrazolium dyes change colour on reduction, which living cells bring about.)

Assay [1] has as its system Mycobacterium tuberculosis. Kind of assay: Antimycobacterial activity against Mycobacterium tuberculosis H37Rv by agar dilution method. The assay is classed as functional. In outline:
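Agar dilution MIC on Middlebrook 7H11 agar supplemented with OADC, following NCCLS-like procedure; determined in duplicate.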
(Agar dilution tests growth on a series of plates holding different concentrations.)

Assay [2] concerns Mycobacterium tuberculosis. Description: Antimycobacterial activity against Mycobacterium tuberculosis ATCC 35801 infected in CD1 mouse assessed as bacterial load in spleen at 25 mg/kg, ip administered 10 days postinfection for 10 days measured after 35 days of infection (Rvb=9.02 +/- 0.21 log CFU). Format: functional. The conditions noted are these: route intraperitoneal.
Assay [3] deals with Mycobacterium tuberculosis. Description: Antimycobacterial activity against Mycobacterium tuberculosis ATCC 35801 infected in CD1 mouse assessed as bacterial load in lungs at 25 mg/kg, ip administered 10 days postinfection for 10 days measured after 35 days of infection (Rvb=7.99 +/- 0.16 log CFU). The conditions noted are these: route intraperitoneal. The assay is classed as functional.

A short description of assay [4]: Selectivity index, ratio of IC50 for african green monkey Vero cells to MIC for Mycobacterium tuberculosis H37Rv. Format: functional.

The structures appear in SMILES notation. Converted amounts (≈) assume the structure as drawn. Bounds are passed on as bounds.

`CC[C@@H](CO)NCCN[C@@H](CC)CO` [ETHAMBUTOL] registered a half-maximal inhibitory concentration (IC50) in the assay on Vero greater than 306 µM. The compound also gave a minimum inhibitory concentration (MIC) in assay [1] of 7.63 µM (≈ 1.56 µg/mL).
Consider `O=C(NCC1=C[C@@H]2Oc3ccccc3C(=O)C2=CN1c1ncc(Br)cc1Br)c1ccc(Cl)c(Cl)c1`, for which the 50% inhibitory concentration (IC50) in the assay with Vero was 50.7 µM. Inhibition of growth in assay [1] (MIC) required 9.82 µM (≈ 6.25 µg/mL).
For `Cc1ccc2ccc(C(=O)NCC3=C[C@@H]4Oc5ccccc5C(=O)C4=CN3c3ncccc3C)cc2c1`, in that order: greater than 128 µM and 0.41 µM (≈ 0.2 µg/mL).
As to `NNC(=O)c1ccncc1` [ISONIAZID], the log10cfu is 4.71 in assay [2] and 5.86 in assay [3]. The IC50 in the assay on Vero was greater than 456 µM. The compound further came in with an MIC in assay [1] of 0.36 µM (≈ 0.0494 µg/mL).
`Cc1cccnc1N1C=C2C(=O)c3ccccc3O[C@H]2C=C1CNC(=O)COc1ccccc1` had an MIC in assay [1] of 13.8 µM (≈ 6.25 µg/mL).
Turning to `O=C(NCC1=C[C@@H]2Oc3ccccc3C(=O)C2=CN1c1ncc(Br)cc1Br)c1ccccc1`, in assay [1], the minimum inhibitory concentration (MIC) amounted to 11 µM (≈ 6.25 µg/mL).
On to `CCc1ccc(C(=O)NCC2=C[C@@H]3Oc4ccccc4C(=O)C3=CN2c2ncccc2C)cc1`, for which the log10cfu is recorded as 6.08 in assay [2] and 6.88 in assay [3]. Moreover, the IC50 in the assay with Vero is greater than 138 µM. Further, the “Selectivity Index” value in assay [4] is 629. Inhibition of growth in assay [1] (MIC) required 0.22 µM (≈ 0.0993 µg/mL).
On to `CO[C@H]1/C=C/O[C@@]2(C)Oc3c(C)c(O)c4c(O)c(c(/C=N/N5CCN(C)CC5)c(O)c4c3C2=O)NC(=O)/C(C)=C\C=C\[C@H](C)[C@H](O)[C@@H](C)[C@@H](O)[C@@H](C)[C@H](OC(C)=O)[C@@H]1C` [RIFAMPIN], for which, in the assay with Vero, the IC50 is greater than 75.9 µM. In assay [1], this compound yielded a minimum inhibitory concentration (MIC) of 0.12 µM (≈ 0.0988 µg/mL).
In assay [1], `O=C(NCC1=C[C@@H]2Oc3ccccc3C(=O)C2=CN1c1ncc(Br)cc1Br)c1ccc(F)cc1` came in with an MIC of 10.7 µM (≈ 6.24 µg/mL).
In turn, `O=C(COc1ccccc1)NCC1=C[C@@H]2Oc3ccccc3C(=O)C2=CN1c1ncc(Br)cc1Br` showed an MIC in assay [1] of 10.5 µM (≈ 6.25 µg/mL).
On the same count and under the same terms, for `Cc1ccc(C(=O)NCC2=C[C@@H]3Oc4ccccc4C(=O)C3=CN2c2ncc(Br)cc2Br)cc1` the value was 5.38 µM (≈ 3.13 µg/mL).
`CC1COc2c(N3CCN(C)CC3)c(F)cc3c(=O)c(C(=O)O)cn1c23` (centres undefined) [OFLOXACIN] returned an IC50 in the assay on Vero greater than 155 µM. In addition, it took 2.13 µM (≈ 0.77 µg/mL) to inhibit growth in assay [1] (MIC).
Taken in the same sequence, the figures for `Cc1ccc(C(=O)NCC2=C[C@@H]3Oc4ccccc4C(=O)C3=CN2c2ncccc2C)cc1` were greater than 143 µM and 1.78 µM (≈ 0.779 µg/mL).
Consider `Cc1cccnc1N1C=C2C(=O)c3ccccc3O[C@H]2C=C1CNC(=O)c1cccc(Cl)c1`, for which the 50% inhibitory concentration (IC50) in the assay on Vero is greater than 136 µM. In assay [1], this compound displayed a minimum inhibitory concentration (MIC) of 1.7 µM (≈ 0.778 µg/mL).
The compound `COc1ccc(C(=O)NCC2=C[C@@H]3Oc4ccccc4C(=O)C3=CN2c2ncc(Br)cc2Br)cc1` had a minimal inhibitory concentration (MIC) in assay [1] of 10.5 µM (≈ 6.25 µg/mL).
Turning to `Cc1cccnc1N1C=C2C(=O)c3ccccc3O[C@H]2C=C1CNC(=O)c1ccc(F)cc1`, the IC50 with Vero is greater than 142 µM. Moreover, the minimal inhibitory concentration (MIC) in assay [1] amounted to 7.09 µM (≈ 3.13 µg/mL).
Taken in the same sequence, the figures for `O=C(NCC1=C[C@@H]2Oc3ccccc3C(=O)C2=CN1c1ncc(Br)cc1Br)c1ccc2ccccc2c1` were 101 µM and 2.52 µM (≈ 1.56 µg/mL).
Taken in the same sequence, the figures for `Cc1cccnc1N1C=C2C(=O)c3ccccc3O[C@H]2C=C1CNC(=O)c1ccccc1` were greater than 148 µM and 7.36 µM (≈ 3.12 µg/mL).
Taken in the same sequence, the figures for `Cc1cccnc1N1C=C2C(=O)c3ccccc3O[C@H]2C=C1CNC(=O)c1ccc(Cl)cc1` were 136 µM and 1.7 µM (≈ 0.778 µg/mL).
`CCc1ccc(C(=O)NCC2=C[C@@H]3Oc4ccccc4C(=O)C3=CN2c2ncc(Br)cc2Br)cc1`: half-maximal inhibition in the assay with Vero (IC50) was put at 105 µM. Further, in assay [1], inhibition of growth (MIC) required 2.6 µM (≈ 1.55 µg/mL).
With `O=C(NCC1=C[C@@H]2Oc3ccccc3C(=O)C2=CN1c1ncc(Br)cc1Br)c1ccc(Cl)cc1`, in the assay with Vero, the concentration for half-maximal inhibition (IC50) is greater than 104 µM. Also, the MIC in assay [1] turned out to be 2.95 µM (≈ 1.77 µg/mL).
Taken in the same sequence, the figures for `Cc1ccc2ccc(C(=O)NCC3=C[C@@H]4Oc5ccccc5C(=O)C4=CN3c3ncc(Br)cc3Br)cc2c1` were 99 µM and 1.23 µM (≈ 0.777 µg/mL).
Compound `Cc1cccnc1N1C=C2C(=O)c3ccccc3O[C@H]2C=C1CNC(=O)c1ccc2ccccc2c1` came in with an IC50 in the assay with Vero of 142 µM. In addition, the lowest concentration to inhibit growth in assay [1] (MIC) was 0.84 µM (≈ 0.398 µg/mL).
Turning to `O=C(NCC1=C[C@@H]2Oc3ccccc3C(=O)C2=CN1c1ncc(Br)cc1Br)c1cccc(Cl)c1`, the half-inhibitory concentration (IC50) in the assay on Vero is 104 µM. The MIC in assay [1] was determined as 5.2 µM (≈ 3.13 µg/mL).
For `COc1ccc(C(=O)NCC2=C[C@@H]3Oc4ccccc4C(=O)C3=CN2c2ncccc2C)cc1`, in that order: greater than 138 µM and 1.72 µM (≈ 0.78 µg/mL).

Broadly, the IC50 is the concentration that gives 50% inhibition. The term MIC denotes the smallest concentration in the dilution series that meets the test's criterion for growth inhibition.

These data come from ChEMBL document CHEMBL1154729, “Discovery of novel antitubercular 2,10-dihydro-4aH-chromeno[3,2-c]pyridin-3-yl derivatives” (Eur J Med Chem, 2010).
